{
  "source": "paper PMC10319625",
  "about": "(PNAS Nexus, 2023)",
  "key": {"SAS": {"system": "SAS", "assay": "Cell proliferation assay", "type": "cell-based, human", "details": "48 h"}, "[1]": {"system": "liver and kidney of KSN/Slc nude mice", "assay": "Histopathological analysis of liver and kidney, tumor-free mice", "type": "in vivo, mouse", "details": "10 days treatment", "method_in_brief": "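Tumor-free KSN/Slc nude mice received saline, test compound or cisplatin for 10 days on the xenograft regimen. Liver and kidney sections were HE-stained for histopathology. Glomerulus area was measured (mean ± SD, n = 15 sections from 3 mice) and compared by one-way ANOVA with Tukey's test.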"}, "SAS cells [2]": {"system": "SAS cells", "assay": "Western blot analysis of caspase-3 and PARP-1 cleavages", "type": "cell-based, human", "details": "5 µM cAQ-mBen or 50 µM CDDP, 12 or 24 h"}, "[3]": {"system": "primary mouse bone marrow cells (BMCs)", "assay": "Cell proliferation assay", "type": "cell-based", "details": "BMC (normal cells), 48 h"}, "SAS cells [4]": {"system": "SAS cells", "assay": "Annexin V/PI staining", "type": "cell-based, human", "details": "5 µM cAQ-mBen or 50 µM CDDP, 24 h", "method_in_brief": "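SAS cells were exposed for 24 h to 5 µM test compound or to 50 µM cisplatin (positive control), then stained with annexin V-FITC and propidium iodide. Positive cells are expressed as % of total cell number per field. Values are mean ± SD of total apoptotic cells (n = 5), compared by one-way ANOVA with Tukey's test.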"}, "Ca9-22": {"system": "Ca9-22", "assay": "Cell proliferation assay", "type": "cell-based, human", "details": "Ca9-22, 48 h"}, "HeLa": {"system": "HeLa", "assay": "Cell proliferation assay", "type": "cell-based, human", "details": "48 h"}, "[5]": {"assay": "Mouse xenograft model, body weight", "type": "in vivo", "details": "3 µmol/kg cAQ-mBen or 30 µmol/kg CDDP, every 2 days for 5 times", "method_in_brief": "(§1)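 SAS cells were inoculated subcutaneously into KSN/Slc nude mice. From day 7 after inoculation (day 0), mice received saline, 3 µmol/kg test compound or 30 µmol/kg cisplatin intraperitoneally every 2 days, 5 times. Tumor volume and body weight were recorded at set points to day 10 (n = 9 control and test, n = 8 cisplatin). Statistics: two-way ANOVA with Tukey's test.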"}, "[6]": {"type": "in vivo, mouse", "details": "day 10 of treatment, versus negative control"}, "[7]": {"system": "SAS cells xenograft tumors in KSN/Slc nude mice", "assay": "Mouse xenograft model, tumor volume", "type": "in vivo", "details": "3 µmol/kg cAQ-mBen or 30 µmol/kg CDDP, peritoneally every 2 days for 5 times", "method_in_brief": "as §1"}, "PANC-1 and MIA PaCa-2": {"system": "PANC-1 and MIA PaCa-2", "details": "human pancreatic cancer cell lines, cited from earlier work"}},
  "note": "Where two headings read alike, the source gives them in different places.",
  "data": [
    {"smiles": "N.N.[Cl][Pt][Cl]", "note": "[CDDP, cis-diamminedichloroplatinum(II)]", "values": [
      {"measurement": "IC50", "setting": "SAS", "result": 4.3, "unit": "µM"},
      {"measurement": "cell arrangement and size of the glomerulus in the kidney", "setting": "[1]", "result": "significant condensation of the glomerulus area"},
      {"measurement": "digestion of PARP-1 and caspase-3", "setting": "SAS cells [2]", "result": "observed in a time-dependent manner"},
      {"measurement": "IC50", "setting": "[3]", "result": 1.3, "unit": "µM"},
      {"measurement": "Anx Alone(%), cells positive for annexin V, % of total cell count, Mean", "setting": "SAS cells [4]", "result": 24.0, "unit": "%"},
      {"measurement": "PI (%), cells positive for PI signal, % of total cell count, Mean", "setting": "SAS cells [4]", "result": 18.5, "unit": "%"},
      {"measurement": "IC50", "setting": "Ca9-22", "result": 27.7, "unit": "µM"},
      {"measurement": "IC50", "setting": "HeLa", "result": 0.5, "unit": "µM"},
      {"measurement": "body weight of mice", "setting": "[5]", "result": "considerably reduced"},
      {"measurement": "physiological indices of serum (BUN, UA, AST, ALT, CRE, and γ-GTP levels)", "setting": "[6]", "result": "substantial increase"},
      {"measurement": "increase in the tumor volume", "setting": "[7]", "result": "significantly suppressed"}
    ]},
    {"smiles": "O=C1c2ccc3c4c(c(NCCN5CCCC5)cc(c24)C(=O)N1CCCN1CCOCC1)C(=O)N(CCCN1CCOCC1)C3=O", "note": "[CM03]", "values": [
      {"measurement": "expression of hTERT", "setting": "PANC-1 and MIA PaCa-2; after 6 h", "result": "remained downregulated"}
    ]},
    {"smiles": "O=C1c2cc(-c3ccc(CN4CCCC4)cc3)c3c4c(cc(NCCN5CCCC5)c(c24)C(=O)N1CCCN1CCOCC1)C(=O)N(CCCN1CCOCC1)C3=O", "note": "[SOP1812]", "values": [
      {"measurement": "expression of hTERT", "setting": "PANC-1 and MIA PaCa-2; after 24 h", "result": "remained downregulated"}
    ]}
  ]
}
